Source: ChEMBL document CHEMBL1138050, “Furan-2-ylmethylene thiazolidinediones as novel, potent, and selective inhibitors of phosphoinositide 3-kinase gamma” (J Med Chem, 2006)
Calls of active or inactive are those of the source. No cut-off for these calls is given here.

Experiments:
[1] = target: Dual specificity mitogen-activated protein kinase kinase 7 (Homo sapiens, UniProt O14733); test: Inhibition of human MKK7beta
[2] = target: Tyrosine-protein kinase ZAP-70 (Homo sapiens) (UniProt P43403); test: Residual activity at human ZAP70 at 10 uM in presence of 10 uM ATP relative to control
Method in brief: (§1)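 Single-concentration counter-screen across a panel of 80 Ser/Thr and Tyr protein kinases. Compound was tested at 10 µM with ATP at 10 µM. Activity remaining in each kinase is expressed relative to control.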

[3] = target: Serine/threonine-protein kinase Chk2 (Homo sapiens) (UniProt O96017); test: Residual activity at human Chk2 at 10 uM in presence of 10 uM ATP relative to control
Method in brief: (§2)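 Panel of Ser/Thr and Tyr protein kinases, each tested with 10 µM compound in the presence of 10 µM ATP; activity expressed relative to control.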

[4] = target: Proto-oncogene tyrosine-protein kinase Src (Homo sapiens) (UniProt P12931); test: Residual activity at human cSRC at 10 uM in presence of 10 uM ATP relative to control; method in brief: as §1
[5] = target: Receptor-type tyrosine-protein kinase FLT3 (Homo sapiens) (UniProt P36888); test: Residual activity at human Flt3 at 10 uM in presence of 10 uM ATP relative to control; method in brief: as §2
Rattus norvegicus [6] = test: Half life in rat at 10 mg/kg, iv; type: ADME, organism-based; design: dose 10 mg/kg, route intravenous; details: in vivo
Method in brief: (§3)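 Rats given a single 10 mg/kg dose, intravenously or orally. The compound was given as its potassium salt, prepared with KOH in THF/water, for the in vivo work.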

[7] = target: Protein kinase C gamma type (Homo sapiens) (UniProt P05129); test: Residual activity at human PKCgamma at 10 uM in presence of 10 uM ATP relative to control; method in brief: as §1
[8] = target: Tyrosine-protein kinase receptor UFO (Homo sapiens) (UniProt P30530); test: Residual activity at human Axl at 10 uM in presence of 10 uM ATP relative to control; method in brief: as §2
[9] = target: Aurora kinase A (Homo sapiens) (UniProt O14965); test: Residual activity at human Aurora A at 10 uM in presence of 10 uM ATP relative to control; method in brief: as §2
[10] = target: CDK6/cyclin D3 (Homo sapiens) (UniProt P30281+Q00534); test: Residual activity at human CDK6/CyclinD3 at 10 uM in presence of 10 uM ATP relative to control; type: protein-complex assay; method in brief: as §2
[11] = Half life in rat at 10 mg/kg, po; type: ADME, organism-based; design: dose 10 mg/kg, route oral; details: in vivo; method in brief: as §3
[12] = target: Cyclin-dependent kinase 5/CDK5 activator 1 (Homo sapiens) (UniProt Q00535+Q15078); test: Residual activity at human CDK5/p35 at 10 uM in presence of 10 uM ATP relative to control; type: protein-complex assay; method in brief: as §2
Mast cell = test: Inhibition of SCF-induced PKB/Akt phosphorylation in mouse mast cells at 10 uM; type: functional, cell-based
Method in brief: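 Bone marrow mast cells from 4- to 8-week-old wild-type mice, derived ≥4 weeks in 20 ng/mL SCF plus 20 ng/mL IL-3 and confirmed c-kit+ by FACS. Cells at 2.5 × 10^6/mL starved 24 h without SCF/IL-3, preincubated 20 min with compound or 1% DMSO, stimulated 15 min at 37 °C with 20 ng/mL SCF. Fixed in 1.5% paraformaldehyde, permeabilized with 0.2% Triton X-100, phospho-Ser-473 Akt read by FACS.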

[13] = target: Tyrosine-protein kinase Lyn (Homo sapiens) (UniProt P07948); test: Residual activity at human Lyn at 10 uM in presence of 10 uM ATP relative to control; method in brief: as §1
[14] = target: Phosphatidylinositol 4,5-bisphosphate 3-kinase catalytic subunit alpha isoform (Homo sapiens, UniProt P42336); test: Inhibition of human PI3Kalpha
[15] = target: Ribosomal protein S6 kinase beta-1 (Homo sapiens) (UniProt P23443); test: Residual activity at human p70S6K at 10 uM in presence of 10 uM ATP relative to control; method in brief: as §1
[16] = target: Dual specificity mitogen-activated protein kinase kinase 4 (Mus musculus) (UniProt P47809); test: Residual activity at mouse MKK4 at 10 uM in presence of 10 uM ATP relative to control; method in brief: as §1
[17] = target: Serine/threonine-protein kinase D2 (Homo sapiens) (UniProt Q9BZL6); test: Residual activity at human PKD2 at 10 uM in presence of 10 uM ATP relative to control; method in brief: as §1
[18] = target: Inhibitor of nuclear factor kappa-B kinase subunit alpha (Homo sapiens) (UniProt O15111); test: Residual activity at human IKKalpha at 10 uM in presence of 10 uM ATP relative to control; method in brief: as §2
Rattus norvegicus [19] = test: Volume of distribution in rat at 10 mg/kg, iv; type: ADME, organism-based; design: dose 10 mg/kg, route intravenous; details: in vivo
Method in brief: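 Given to rats as a single 10 mg/kg intravenous dose of the potassium salt, run alongside a matching oral arm. Pharmacokinetic parameters derived were CL, AUC, Cmax, t1/2 and Vd.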

[20] = target: Cyclin-dependent kinase 1/cyclin B1 (Homo sapiens) (UniProt P06493+P14635); test: Residual activity at human CDK1/CyclinB at 10 uM in presence of 10 uM ATP relative to control; type: protein-complex assay; method in brief: as §2
[21] = target: RAC-gamma serine/threonine-protein kinase (Homo sapiens) (UniProt Q9Y243); test: Residual activity at human PKBgamma at 10 uM in presence of 10 uM ATP relative to control; method in brief: as §1
[22] = target: cAMP-dependent protein kinase (PKA) (Homo sapiens) (UniProt P22694+P17612+P22612); test: Residual activity at human PKA at 10 uM in presence of 10 uM ATP relative to control; type: protein assay; method in brief: as §1
[23] = Cmax in rat at 10 mg/kg, po; type: ADME, organism-based; design: dose 10 mg/kg, route oral; details: in vivo; method in brief: as §3
[24] = target: Tyrosine-protein kinase CSK (Homo sapiens) (UniProt P41240); test: Residual activity at human CSK at 10 uM in presence of 10 uM ATP relative to control; method in brief: as §2
[25] = target: Tyrosine-protein kinase Fes/Fps (Homo sapiens) (UniProt P07332); test: Residual activity at human Fes at 10 uM in presence of 10 uM ATP relative to control; method in brief: as §2
[26] = target: Mitogen-activated protein kinase 11 (Homo sapiens) (UniProt Q15759); test: Residual activity at human SAPK2b at 10 uM in presence of 10 uM ATP relative to control; method in brief: as §1
[27] = Metabolism in human microsome after 1 hr; type: ADME; details: microsomes, read-out: Activity
[28] = target: Platelet-derived growth factor receptor beta (Homo sapiens) (UniProt P09619); test: Residual activity at human PDGFRbeta at 10 uM in presence of 10 uM ATP relative to control; method in brief: as §1
THP-1 = test: Inhibition of MCP1-induced PKB/Akt phosphorylation in THP1 cells; type: functional, cell-based; details: Homo sapiens
Method in brief: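 THP-1 monocytes starved 3 h in serum-free medium and pretreated with inhibitor or DMSO (15 min in methods; 20 min in figure legend). Stimulated with 100 nM MCP-1/CCL2 for 30 s, or with 50 ng/mL CSF-1 for 5 min. Phospho-Ser-473 and total Akt detected by Western blot and quantified.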

Sequence of Tyrosine-protein kinase receptor UFO (Homo sapiens) (P30530 whole entry): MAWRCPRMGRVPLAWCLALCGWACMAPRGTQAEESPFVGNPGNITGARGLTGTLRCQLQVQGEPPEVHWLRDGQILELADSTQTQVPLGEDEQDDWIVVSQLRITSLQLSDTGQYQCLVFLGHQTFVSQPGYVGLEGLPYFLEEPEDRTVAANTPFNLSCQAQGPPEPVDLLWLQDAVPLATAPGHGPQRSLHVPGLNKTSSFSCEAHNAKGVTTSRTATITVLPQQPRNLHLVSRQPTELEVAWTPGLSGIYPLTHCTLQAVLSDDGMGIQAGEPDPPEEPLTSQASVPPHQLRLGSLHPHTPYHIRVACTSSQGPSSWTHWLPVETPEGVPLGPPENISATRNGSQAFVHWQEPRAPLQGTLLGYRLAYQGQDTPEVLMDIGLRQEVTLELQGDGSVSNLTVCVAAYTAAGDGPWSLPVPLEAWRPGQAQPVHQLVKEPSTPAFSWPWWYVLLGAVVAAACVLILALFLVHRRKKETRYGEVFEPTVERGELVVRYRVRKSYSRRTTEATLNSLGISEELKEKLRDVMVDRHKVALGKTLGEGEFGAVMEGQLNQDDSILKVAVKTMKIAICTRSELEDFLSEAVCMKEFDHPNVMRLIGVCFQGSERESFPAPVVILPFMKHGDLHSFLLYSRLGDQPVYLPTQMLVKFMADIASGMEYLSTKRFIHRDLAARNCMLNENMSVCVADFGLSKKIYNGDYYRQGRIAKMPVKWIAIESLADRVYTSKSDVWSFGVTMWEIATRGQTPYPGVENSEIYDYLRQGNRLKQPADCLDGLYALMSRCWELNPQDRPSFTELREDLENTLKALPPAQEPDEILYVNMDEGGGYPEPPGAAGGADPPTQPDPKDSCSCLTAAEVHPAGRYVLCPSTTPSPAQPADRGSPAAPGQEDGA
Sequence of RAC-gamma serine/threonine-protein kinase (Homo sapiens) (Q9Y243 whole entry): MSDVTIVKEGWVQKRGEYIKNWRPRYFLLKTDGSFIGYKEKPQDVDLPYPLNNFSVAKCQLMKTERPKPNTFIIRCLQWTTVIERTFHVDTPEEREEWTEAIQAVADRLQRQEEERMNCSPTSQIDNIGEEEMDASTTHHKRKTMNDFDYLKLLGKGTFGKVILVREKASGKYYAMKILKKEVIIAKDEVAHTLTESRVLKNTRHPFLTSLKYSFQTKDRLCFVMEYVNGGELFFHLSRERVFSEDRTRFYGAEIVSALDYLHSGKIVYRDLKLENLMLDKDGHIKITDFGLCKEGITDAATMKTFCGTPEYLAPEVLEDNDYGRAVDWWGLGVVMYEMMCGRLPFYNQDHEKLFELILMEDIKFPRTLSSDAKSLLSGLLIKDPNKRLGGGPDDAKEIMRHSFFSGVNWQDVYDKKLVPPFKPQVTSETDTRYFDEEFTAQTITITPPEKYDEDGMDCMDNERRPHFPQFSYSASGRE
Sequence of Dual specificity mitogen-activated protein kinase kinase 4 (Mus musculus) (P47809 whole entry): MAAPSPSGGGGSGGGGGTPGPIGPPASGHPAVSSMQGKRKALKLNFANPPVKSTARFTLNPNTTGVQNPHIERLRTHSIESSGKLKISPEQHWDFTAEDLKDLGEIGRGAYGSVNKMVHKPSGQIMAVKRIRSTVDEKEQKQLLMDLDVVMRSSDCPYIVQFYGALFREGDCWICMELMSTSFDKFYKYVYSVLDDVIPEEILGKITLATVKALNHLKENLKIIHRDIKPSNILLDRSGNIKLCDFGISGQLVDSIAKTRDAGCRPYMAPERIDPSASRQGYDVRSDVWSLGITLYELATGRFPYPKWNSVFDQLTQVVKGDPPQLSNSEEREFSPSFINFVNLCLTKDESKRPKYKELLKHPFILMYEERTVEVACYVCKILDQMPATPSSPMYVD
Sequence of Inhibitor of nuclear factor kappa-B kinase subunit alpha (Homo sapiens) (O15111 whole entry): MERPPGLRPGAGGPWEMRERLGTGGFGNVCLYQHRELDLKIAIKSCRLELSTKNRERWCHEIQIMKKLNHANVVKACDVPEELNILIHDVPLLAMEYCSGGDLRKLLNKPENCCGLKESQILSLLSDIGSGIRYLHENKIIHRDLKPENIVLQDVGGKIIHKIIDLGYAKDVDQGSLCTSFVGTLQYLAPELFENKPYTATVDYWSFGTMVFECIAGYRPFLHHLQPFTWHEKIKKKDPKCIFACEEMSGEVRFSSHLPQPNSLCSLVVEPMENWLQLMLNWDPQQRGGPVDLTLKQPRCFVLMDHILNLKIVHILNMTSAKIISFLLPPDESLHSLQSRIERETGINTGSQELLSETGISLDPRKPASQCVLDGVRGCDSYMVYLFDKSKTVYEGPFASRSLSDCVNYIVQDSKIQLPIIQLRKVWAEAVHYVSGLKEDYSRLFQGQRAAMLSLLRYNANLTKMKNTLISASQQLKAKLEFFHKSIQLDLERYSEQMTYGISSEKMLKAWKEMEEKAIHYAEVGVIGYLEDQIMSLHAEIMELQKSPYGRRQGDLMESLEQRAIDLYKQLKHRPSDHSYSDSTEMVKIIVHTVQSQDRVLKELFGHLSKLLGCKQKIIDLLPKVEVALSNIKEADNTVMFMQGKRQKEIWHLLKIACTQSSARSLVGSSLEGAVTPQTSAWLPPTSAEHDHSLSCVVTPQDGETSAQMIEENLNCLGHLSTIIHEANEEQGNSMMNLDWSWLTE
Sequence of Aurora kinase A (Homo sapiens) (O14965 whole entry): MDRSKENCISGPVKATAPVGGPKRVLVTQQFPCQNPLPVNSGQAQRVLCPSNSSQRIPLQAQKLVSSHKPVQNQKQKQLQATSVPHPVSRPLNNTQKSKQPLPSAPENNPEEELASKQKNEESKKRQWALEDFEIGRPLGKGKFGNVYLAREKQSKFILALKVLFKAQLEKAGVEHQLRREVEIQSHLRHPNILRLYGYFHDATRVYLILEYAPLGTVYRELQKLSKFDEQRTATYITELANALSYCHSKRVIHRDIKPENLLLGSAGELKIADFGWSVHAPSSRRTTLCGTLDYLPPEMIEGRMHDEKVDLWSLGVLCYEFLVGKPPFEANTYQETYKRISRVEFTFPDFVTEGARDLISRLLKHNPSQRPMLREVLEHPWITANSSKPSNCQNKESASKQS
Sequence of Cyclin-dependent kinase 5/CDK5 activator 1 (Homo sapiens) (Q00535 whole entry): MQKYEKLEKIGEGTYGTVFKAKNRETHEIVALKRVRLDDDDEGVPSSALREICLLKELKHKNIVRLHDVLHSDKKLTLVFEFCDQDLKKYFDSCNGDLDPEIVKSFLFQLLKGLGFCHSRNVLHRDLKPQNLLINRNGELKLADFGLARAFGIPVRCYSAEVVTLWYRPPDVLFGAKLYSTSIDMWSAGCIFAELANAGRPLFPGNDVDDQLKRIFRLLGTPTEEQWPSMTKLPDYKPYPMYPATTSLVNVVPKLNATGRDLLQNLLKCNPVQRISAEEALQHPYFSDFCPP
Sequence of Cyclin-dependent kinase 5/CDK5 activator 1 (Homo sapiens) (Q15078 99-307 partner limits assumed): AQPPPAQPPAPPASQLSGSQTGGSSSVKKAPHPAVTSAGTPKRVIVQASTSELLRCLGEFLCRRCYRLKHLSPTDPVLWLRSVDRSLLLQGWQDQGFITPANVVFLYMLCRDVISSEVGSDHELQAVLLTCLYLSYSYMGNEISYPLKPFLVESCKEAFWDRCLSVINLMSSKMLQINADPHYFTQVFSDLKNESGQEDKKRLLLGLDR
Sequence of Tyrosine-protein kinase Lyn (Homo sapiens) (P07948 2-512 limits assumed): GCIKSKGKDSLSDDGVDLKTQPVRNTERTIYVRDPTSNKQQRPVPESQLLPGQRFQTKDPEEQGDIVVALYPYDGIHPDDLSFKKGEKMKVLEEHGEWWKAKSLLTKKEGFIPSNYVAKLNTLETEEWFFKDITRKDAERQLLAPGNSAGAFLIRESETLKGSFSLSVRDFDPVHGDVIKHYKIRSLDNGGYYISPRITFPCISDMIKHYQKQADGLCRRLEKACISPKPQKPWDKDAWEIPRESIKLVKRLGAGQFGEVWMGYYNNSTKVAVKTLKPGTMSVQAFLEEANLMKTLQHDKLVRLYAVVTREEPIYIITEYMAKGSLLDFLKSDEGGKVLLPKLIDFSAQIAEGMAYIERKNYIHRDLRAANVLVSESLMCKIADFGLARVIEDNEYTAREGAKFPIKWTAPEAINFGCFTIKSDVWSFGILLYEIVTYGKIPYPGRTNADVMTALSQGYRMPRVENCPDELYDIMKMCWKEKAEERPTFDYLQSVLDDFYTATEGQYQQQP
Sequence of Mitogen-activated protein kinase 11 (Homo sapiens) (Q15759 whole entry): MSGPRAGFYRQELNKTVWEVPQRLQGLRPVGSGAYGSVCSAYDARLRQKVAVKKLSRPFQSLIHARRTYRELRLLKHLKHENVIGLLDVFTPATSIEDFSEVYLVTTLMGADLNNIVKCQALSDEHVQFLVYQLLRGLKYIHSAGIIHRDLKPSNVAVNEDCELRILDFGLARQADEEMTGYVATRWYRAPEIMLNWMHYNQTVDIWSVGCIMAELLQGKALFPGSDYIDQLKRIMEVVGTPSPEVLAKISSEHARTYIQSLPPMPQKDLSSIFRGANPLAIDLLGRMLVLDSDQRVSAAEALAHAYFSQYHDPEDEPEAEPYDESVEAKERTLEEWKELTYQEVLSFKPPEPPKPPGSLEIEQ

- IC50 [1]: > 10000 nM
- Activity [2]: 159%
- Activity [3]: 82%
- Activity [4]: 66%
- Activity [5]: 93%
- T1/2 (Rattus norvegicus [6]): 0.65 h
- Activity [7]: 107%
- Activity [8]: 74%
- Activity [9]: 85%
- Activity [10]: 89%
- half-life [11]: 1 h
- Activity [12]: 83%
- Activity [13]: 101%
- IC50 [14]: 940 nM
- Activity [15]: 190%
- Activity [16]: 85%
- Activity [17]: 91%
- Activity [18]: 82%
- Vdss (Rattus norvegicus [19]): 25.3 L/kg
- Activity [20]: 80%
- Activity [21]: 96%
- Activity [22]: 89%
- Cmax [23]: 309 ng/mL
- Activity [24]: 103%
- Activity [25]: 90%
- Activity [26]: 89%
- metabolised at 1 h [27]: 10%
- Activity [28]: 96%
- IC50 (THP-1): 400 nM
SMILES: O=C1NC(=O)/C(=C/c2ccc(-c3ccc(F)cc3O)o2)S1
- Activity (Mast cell): inactive
